EBV gp42 block: inhibitors of Epstein-Barr virus glycoprotein 42 | actives 0.42% (n = 220,000) | Q1HVG2 | Fluorescence polarization binding assay, mP read-out | AID 1085 | inhibition, % (tested at 21.74 µM); in the data active = inhibition above about 50%
Target sequence (Q1HVG2 whole entry, looked up): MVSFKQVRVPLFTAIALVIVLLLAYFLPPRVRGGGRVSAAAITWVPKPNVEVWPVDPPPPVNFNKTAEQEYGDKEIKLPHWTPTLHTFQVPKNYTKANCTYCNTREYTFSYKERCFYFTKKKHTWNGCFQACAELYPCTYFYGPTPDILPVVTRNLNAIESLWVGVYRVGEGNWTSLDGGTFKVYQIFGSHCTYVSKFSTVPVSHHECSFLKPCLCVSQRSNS
TbMetRS inhib: Trypanosoma brucei MetRS inhibition | purified T. brucei MetRS, ATP depletion, Kinase-Glo luminescence | inhibition, % at 11.9 µM | actives 0.4% (n = 360,000) | AID 624268;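 active = inhibition above a per-plate cutoff of the control wells' mean inhibition plus 3 SD, cut at about 5.5% in these data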
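System: purified T. brucei MetRS enzyme / Detection: Kinase-Glo luciferase luminescence reporting remaining unconsumed ATP / Medium: HEPES buffer with MgCl2, KCl, DTT, spermine, BSA, pyrophosphatase / Replication: singlicate, one well per compound / Evaluation: percent inhibition relative to median high and low control wells / Schedule: 2 h aminoacylation at 25 °C after 15 min preincubation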
MPTP inh: inhibitors of mitochondrial permeability transition pore; isolated mouse mitochondria, Ca2+ swelling absorbance, 30 min; inhibition, % at 10 µM; actives 1.4% (n = 360,000); AID 602449;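 active = inhibition of 50% or more, scaled per plate between neutral and stimulator controls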
WT yeast gro inh: growth inhibition of WT yeast, mitochondrial fusion screen. actives 2.1% (n = 190,000). mitochondrial fusion phenotypic screen, WT strain. AID 1362. inhibition, % at 10 µM; in the data active = inhibition above about 58%; tested in S. cerevisiae
NR3A LBD binder: modulators (binders) of human NR3A ligand-binding domain; NR3A LBD differential scanning fluorimetry, Tm shift; 0% = protein alone, 100% = glycine-bound protein; Tm shift relative to glycine control, % at 25 µM; actives 2.5% (n = 340,000); AID 1259313;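 active = melting temperature shift of at least 10% of the positive control shift, at one fixed dose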
CHOP inh: inhibitors of CHOP induction in ER stress response | CHO-K1 CHOP-promoter luciferase, tunicamycin-induced, 15-18 h | inhibition, % at 10 µM | actives 3.8% (n = 220,000) | AID 2732;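 active = compounds that reduced the stress-induced luciferase reporter signal by more than about 70% of percent inhibition, limit read from the data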
MPTP counter: Rhodamine 123 counter-screen of mitochondrial pore hits; actives 78% (n = 5,000); inhibition, % at 10 µM; shares compounds with MPTP inh; AID 624504; isolated mitochondria, membrane potential, Rhodamine 123 fluorescence; in the data active = inhibition above about 22%
MPTP abs DR: MPTP inhibition, dose response swelling confirmation; isolated mitochondria swelling, absorbance; shares compounds with MPTP inh; actives 58% (n = 780); IC50, µM; in the data active = IC50 below about 20 µM
MPTP counter DR: counter-screen for mitochondrial permeability transition pore inhibitors, dose response | shares compounds with MPTP inh | actives 49% (n = 780) | isolated mitochondria counterscreen, fluorescence read-out | IC50, µM; in the data active = IC50 below about 80 µM
Large screens that a line does not name were inactive (follow-up assays come after a bar, where shown). The list is not random: actives were taken first. Their share in the collection is about 6.4%.

CCc1ccc(OCC(=O)Nc2ccncc2)cc1	MPTP inh 63.0 (no result: EBV gp42 block, WT yeast gro inh, CHOP inh) | MPTP counter 58.2
CS(=O)(=O)N1CCC(C(=O)NCc2ccncc2)CC1	none
COc1cc(/C=N/Nc2nc(C)cc(C)n2)cc(OC)c1OC	none (no result: EBV gp42 block, WT yeast gro inh, CHOP inh)
COc1ccc(NC(=O)NCc2ccc3c(c2)OCO3)cc1	none
CCOc1ccc(NC(=S)c2ccncc2)cc1	MPTP inh 55.9 | MPTP counter inactive | MPTP abs DR 18.9 | MPTP counter DR 31.4
N#C/C(=N\Nc1ccc(Cl)cc1)C(=O)c1ccsc1	MPTP inh 72 (no result: WT yeast gro inh) | MPTP counter 90
CCC(=O)c1ccc(OCc2ccc(C(=O)c3ccccc3)cc2)cc1	MPTP inh 101 | MPTP counter 104
O=c1[nH]n(-c2ccccc2)c(=O)c(Cl)c1Cl	none
Cc1cccc(OC(=O)c2ccncc2)c1C	none
C#CCOCCOCCOCCNc1nc(N2CCN(C(=O)[C@H](CCCCN)n3cc(CN)nn3)CC2)nc(N2CCN(C(=O)[C@H](CCCN=C(N)N)n3cc(C(N)[C@H](C)CC)nn3)CC2)n1 (stereo partly drawn)	MPTP inh 84 (no result: EBV gp42 block, WT yeast gro inh, CHOP inh) | MPTP counter inactive | MPTP abs DR inactive | MPTP counter DR inactive
Cc1c(Cl)cccc1NCC(=O)Nc1ccc(Cl)cc1F	MPTP inh 56.7 | MPTP counter 57.0
Cc1nc2ccccc2n1C(C)c1ccccc1 (stereo not drawn)	none (no result: EBV gp42 block, WT yeast gro inh, CHOP inh)
COc1ccccc1N1CCN(C2CCCC(C)C2)CC1 (stereo not drawn)	none (no result: NR3A LBD binder)
COc1ccc(OC)c(S(=O)(=O)Nc2cc3c(cc2N2CCCC2)n(C)c(=O)c(=O)n3C)c1	none (no result: EBV gp42 block, WT yeast gro inh, CHOP inh)
CC1CCN(S(=O)(=O)c2nnc(NC(=O)c3cccc([N+](=O)[O-])c3)s2)CC1	MPTP inh 82.1, NR3A LBD binder 10.6 (no result: EBV gp42 block, WT yeast gro inh, CHOP inh) | MPTP counter 41.7
O=C(NCCNS(=O)(=O)c1ccc(C(F)(F)F)cc1)N1CCOCC1	none (no result: WT yeast gro inh)
O=c1[nH]nc(Cc2ccccc2)c2ccccc12	none (no result: WT yeast gro inh)
CN(Cc1ccc(F)cc1)S(=O)(=O)c1nnc(NC(=O)c2ccccc2)s1	MPTP inh 51 (no result: EBV gp42 block, WT yeast gro inh, CHOP inh) | MPTP counter 86
CC1CC1C(=O)N1CCN(S(=O)(=O)c2cc(C(F)(F)F)cc(C(F)(F)F)c2)CC1 (stereo not drawn)	MPTP inh 101 (no result: EBV gp42 block, WT yeast gro inh, CHOP inh) | MPTP counter 102
Cc1ccc(NC(=S)NCc2ccccc2)cc1[N+](=O)[O-]	MPTP inh 99 | MPTP counter 91
O=C(Nc1ccc(Cl)c(Cl)c1)C1CC(=O)N(c2ccc(Br)cc2)C1 (stereo not drawn)	MPTP inh 63, NR3A LBD binder 28 | MPTP counter 87
O=C(CCSc1ccccc1Cl)Nc1cccc([N+](=O)[O-])c1	MPTP inh 89 | MPTP counter 84
Cc1cc(SCC(=O)N(C)CC(=O)Nc2ccc(F)cc2)nc2ccccc12	none
CCOC(=O)N1CCC(NC(=O)C2CCCN(Cc3nc(-c4cccc(Cl)c4)oc3C)C2)CC1 (stereo not drawn)	MPTP inh 94, CHOP inh 85 | MPTP counter 51
N#C/C(=C\c1cc(Cl)cc(Cl)c1O)C(=O)NC1CCCCC1	MPTP inh 60.8 | MPTP counter 67.5
O=C(C1CCCN(c2ncccn2)C1)N1CCc2ccccc21 (stereo not drawn)	none
Cc1ccc(NC(=O)c2ccncc2)cc1S(=O)(=O)N(C)C	none
c1ccc(-n2c(SCc3nc(-c4cccs4)no3)nnc2-c2ccco2)cc1	none
CCc1cccc(NC(=O)Nc2cccs2)c1	MPTP inh 79 | MPTP counter 99
Cc1cc(S(=O)(=O)NCc2ccncc2)c(C)cc1Br	MPTP inh 60 (no result: EBV gp42 block, WT yeast gro inh, CHOP inh) | MPTP counter 88
c1ccc(Nc2ccc(-n3ccnc3)nn2)cc1	none
Cc1ccc(CC(=O)Nc2ccncc2)cc1	MPTP inh 84 | MPTP counter 36
Cc1ccc(C(=O)NNC(=O)c2cccc(Br)c2)cc1	none (no result: EBV gp42 block, WT yeast gro inh, CHOP inh)
